Active and inactive are the calls of the source. The rule behind the calls is not given here.
Assays:
K562 [1] = assay: Induction of apoptosis in human K562 cells assessed as effect on caspase-8 mRNA expression level at 1 to 10 uM cells after 48 hrs by qPCR analysis; type: toxicity, cell-based; conditions: k562, 48 h, dose 1-10 µM
Outline: (§1)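 K562 cells at 10^5 cells/ml grown without compound (control) or with 10−6 M or 10−5 M compound for 48 h. Total RNA isolated, then checked by gel electrophoresis and spectrophotometry. Transcripts quantified by qPCR.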

FLC clone 745 [2] = assay: Induction of cell cycle arrest in HMBA-stimulated mouse FLC clone 745 cells assessed as accumulation cells at G2/M phase at 10^-6 M after 72 hrs by PI staining based flow cytometric analysis (reference value: 9.86%); type: functional; conditions: dose 1 10^-6M, at 1 µM
Outline: (§2)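 MEL cells plated at 5 × 10^5 per well and synchronized by serum deprivation for 24 h. Cells then incubated with compound at 10−6 M, alone or with HMBA 5 × 10−3 M, for 24, 48 and 72 h. Fixed in 70% ethanol overnight at 4 °C, stained with propidium iodide, and DNA content measured by flow cytometry to assign subG1, G1, S, G2/M and >4N fractions.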

FLC clone 745 [3] = assay: Induction of cell cycle arrest in HMBA-stimulated mouse FLC clone 745 cells assessed as accumulation cells at G1/G0 phase at 10^-6 M after 48 hrs by PI staining based flow cytometric analysis (reference value: 15.23%); type: functional; conditions: dose 1 10^-6M, at 1 µM; outline: as §2
FLC clone 745 [4] = assay: Induction of cell cycle arrest in mouse FLC clone 745 cells assessed as accumulation cells at G1/G0 phase at 10^-6 M after 72 hrs by PI staining based flow cytometric analysis (reference value: 26.4%); type: functional; conditions: dose 1 10^-6M, at 1 µM; outline: as §2
FLC clone 745 [5] = assay: Induction of cell cycle arrest in mouse FLC clone 745 cells assessed as accumulation cells at S phase at 10^-6 M after 24 hrs by PI staining based flow cytometric analysis (reference value: 28.46%); type: functional; conditions: dose 1 10^-6M, at 1 µM; outline: as §2
FLC clone 745 [6] = assay: Cytotoxicity against mouse FLC clone 745 cells assessed as reduction in cell viability at IC50 concentration measured up to 96 hrs by Neubauer chamber based microscopic analysis; type: toxicity; conditions: flc clone 745, 96 h
Outline: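 MEL-745 cells treated continuously with compound at its previously determined 48 h IC50, without inducer, for up to 96 h. Total cell number counted daily in a Neubauer chamber. Final DMSO ≤0.2% v/v.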

FLC clone 745 [7] = assay: Induction of cell cycle arrest in mouse FLC clone 745 cells assessed as accumulation cells at S phase at 10^-6 M after 48 hrs by PI staining based flow cytometric analysis (reference value: 29.53%); type: functional; conditions: dose 1 10^-6M, at 1 µM; outline: as §2
FLC clone 745 [8] = assay: Induction of cell cycle arrest in HMBA-stimulated mouse FLC clone 745 cells assessed as accumulation cells at subG1 phase at 10^-6 M after 24 hrs by PI staining based flow cytometric analysis (reference value: 41.78%); type: functional; conditions: dose 1 10^-6M, at 1 µM; outline: as §2
FLC clone 745 [9] = assay: Induction of cell cycle arrest in HMBA-stimulated mouse FLC clone 745 cells assessed as accumulation cells at > 4N phase at 10^-6 M after 24 hrs by PI staining based flow cytometric analysis (reference value: 9.83%); type: functional; conditions: dose 1 10^-6M, at 1 µM; outline: as §2
[10] = Cytotoxicity against HMBA-stiumulated mouse FLC clone 745 cells assessed as cell viability measured after 48 hrs by Neubauer chamber based microscopic analysis (reference value: 50.563%); type: toxicity; conditions: HMBA-stimulated FLC clone 745 cells, read-out: Activity
FLC clone 745 [11] = assay: Induction of cell cycle arrest in HMBA-stimulated mouse FLC clone 745 cells assessed as accumulation cells at G1/G0 phase at 10^-6 M after 72 hrs by PI staining based flow cytometric analysis (reference value: 7.19%); type: functional; conditions: dose 1 10^-6M, at 1 µM; outline: as §2
FLC clone 745 [12] = assay: Induction of cell cycle arrest in mouse FLC clone 745 cells assessed as accumulation cells at G2/M phase at 10^-6 M after 72 hrs by PI staining based flow cytometric analysis (reference value: 24.82%); type: functional; conditions: dose 1 10^-6M, at 1 µM; outline: as §2
FLC clone 745 [13] = assay: Induction of cell cycle arrest in HMBA-stimulated mouse FLC clone 745 cells assessed as accumulation cells at subG1 phase at 10^-6 M after 48 hrs by PI staining based flow cytometric analysis (reference value: 43.83%); type: functional; conditions: dose 1 10^-6M, at 1 µM; outline: as §2
FLC clone 745 [14] = assay: Induction of cell cycle arrest in mouse FLC clone 745 cells assessed as accumulation cells at > 4N phase at 10^-6 M after 72 hrs by PI staining based flow cytometric analysis (reference value: 14.89%); type: functional; conditions: dose 1 10^-6M, at 1 µM; outline: as §2
FLC clone 745 [15] = assay: Induction of cell cycle arrest in mouse FLC clone 745 cells assessed as accumulation cells at subG1 phase at 10^-6 M after 24 hrs by PI staining based flow cytometric analysis (reference value: 24.11%); type: functional; conditions: dose 1 10^-6M, at 1 µM; outline: as §2
K562 [16] = assay: Induction of apoptosis in human K562 cells assessed as effect on caspase-9 mRNA expression level at 1 to 10 uM cells after 48 hrs by qPCR analysis; type: toxicity, cell-based; conditions: k562, 48 h, dose 1-10 µM; outline: as §1
FLC clone 745 [17] = assay: Induction of cell cycle arrest in mouse FLC clone 745 cells assessed as accumulation cells at > 4N phase at 10^-6 M after 48 hrs by PI staining based flow cytometric analysis (reference value: 7.11%); type: functional; conditions: dose 1 10^-6M, at 1 µM; outline: as §2
FLC clone 745 [18] = assay: Induction of cell cycle arrest in mouse FLC clone 745 cells assessed as accumulation cells at G2/M phase at 10^-6 M after 24 hrs by PI staining based flow cytometric analysis (reference value: 14.35%); type: functional; conditions: dose 1 10^-6M, at 1 µM; outline: as §2
FLC clone 745 [19] = assay: Inhibition of G9a/GLP in HMBA-stiumulated mouse FLC clone 745 cells assessed as increase in HBB mRNA expression at 10^-6 M after 48 hrs by qPCR analsysis; type: cell-based; conditions: dose 1.0 10^-6M
Outline: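 MEL cells treated for 48 h with HMBA 5 × 10−3 M plus compound at 10−6 M. Total RNA reverse-transcribed, and β-globin transcripts measured by qPCR. Data normalized to β-actin using the 2−ΔΔCt method; Student's t-test.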

FLC clone 745 [20] = assay: Induction of cell cycle arrest in HMBA-stimulated mouse FLC clone 745 cells assessed as accumulation cells at > 4N phase at 10^-6 M after 72 hrs by PI staining based flow cytometric analysis (reference value: 4.66%); type: functional; conditions: dose 1 10^-6M, at 1 µM; outline: as §2
FLC clone 745 [21] = assay: Induction of cell cycle arrest in HMBA-stimulated mouse FLC clone 745 cells assessed as accumulation cells at S phase at 10^-6 M after 72 hrs by PI staining based flow cytometric analysis (reference value: 19.52%); type: functional; conditions: dose 1 10^-6M, at 1 µM; outline: as §2
[22] = Inhibition of G9a/GLP in HMBA-stiumulated mouse FLC clone 745 cells assessed as increase in erythroid differentiation at IC50 concentration measured after 96 hrs by benzidine-H2O2 based assay (reference value: 79.45%); conditions: condition erythroleukemia
FLC clone 745 [23] = assay: Induction of cell cycle arrest in HMBA-stimulated mouse FLC clone 745 cells assessed as accumulation cells at subG1 phase at 10^-6 M after 72 hrs by PI staining based flow cytometric analysis (reference value: 58.77%); type: functional; conditions: dose 1 10^-6M, at 1 µM; outline: as §2
FLC clone 745 [24] = assay: Induction of cell cycle arrest in HMBA-stimulated mouse FLC clone 745 cells assessed as accumulation cells at G2/M phase at 10^-6 M after 48 hrs by PI staining based flow cytometric analysis (reference value: 6.67%); type: functional; conditions: dose 1 10^-6M, at 1 µM; outline: as §2
K562 [25] = assay: Induction of apoptosis in human K562 cells assessed as effect on caspase-3 mRNA expression level at 1 to 10 uM cells after 48 hrs by qPCR analysis; type: toxicity, cell-based; conditions: k562, 48 h, dose 1-10 µM; outline: as §1
FLC clone 745 [26] = assay: Induction of cell cycle arrest in HMBA-stimulated mouse FLC clone 745 cells assessed as accumulation cells at > 4N phase at 10^-6 M after 48 hrs by PI staining based flow cytometric analysis (reference value: 2.83%); type: functional; conditions: dose 1 10^-6M, at 1 µM; outline: as §2

COc1cc2c(cc1OCCCN1CCCC1)N=C(N)C21CCC1
Activity (K562 [1]): Non-Toxic
Activity (FLC clone 745 [2]): 6.21%
Activity (FLC clone 745 [3]): 11.73%
Activity (FLC clone 745 [4]): 14.22%
Activity (FLC clone 745 [5]): 23.91%
Activity (FLC clone 745 [6]): Non-Toxic
Activity (FLC clone 745 [7]): 29.12%
Activity (FLC clone 745 [8]): 55.4%
Activity (FLC clone 745 [9]): 9.28%
viability at 48 h [10]: 42.8%
Activity (FLC clone 745 [11]): 8.17%
Activity (FLC clone 745 [12]): 11.32%
Activity (FLC clone 745 [13]): 50.9%
Activity (FLC clone 745 [14]): 11.78%
Activity (FLC clone 745 [15]): 37.13%
Activity (K562 [16]): Non-Toxic
Activity (FLC clone 745 [17]): 9.4%
Activity (FLC clone 745 [18]): 9.04%
inhibition (FLC clone 745 [19]): Active
Activity (FLC clone 745 [20]): 2.89%
Activity (FLC clone 745 [21]): 19.84%
inhibition (INH) [22]: 83.75%
Activity (FLC clone 745 [23]): 62.86%
Activity (FLC clone 745 [24]): 5.67%
Activity (K562 [25]): Non-Toxic
Activity (FLC clone 745 [26]): 3.08%

From ChEMBL document CHEMBL5712920, “The histone methyltransferase inhibitor A-366 enhances hemoglobin expression in erythroleukemia cells upon co-exposure with chemical inducers in culture” (J Biol Res (Thessalon), 2021)
